ChEMBL document CHEMBL1138564, “Microwave-induced synthesis and anti-microbial activities of 7,10,11,12-tetrahydrobenzo[c]acridin-8(9H)-one derivatives” (2009)
Values after ≈ are worked out from the molar mass of the structure shown. Active and inactive are the calls of the source. The rule behind the calls is not given here.

Tests used:
Type in all cases: functional
Escherichia coli [1] = experiment: Antimicrobial activity against Escherichia coli NCIM 2065 at 1000 ug/disk after 24 hrs by disk diffusion method; settings: NCIM 2065, 24 h, read-out: DIZ
How it was run: (§1)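 Disc diffusion on Mueller–Hinton agar. 100 µl of bacterial suspension at 10⁸ CFU/ml is spread on the plate. Discs carry test compounds at two loadings, dissolved in DMSO; DMSO alone serves as negative control. Ofloxacin disc is the positive reference. Plates are incubated at 37 °C for 24 h, and the inhibition zone diameter is measured.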

Bacillus subtilis [2] = experiment: Antimicrobial activity against Bacillus subtilis NCIM 2063 at 1000 ug/disk after 24 hrs by disk diffusion method; settings: NCIM 2063, 24 h, read-out: DIZ; how it was run: as §1
Bacillus cereus [3] = experiment: Antimicrobial activity against Bacillus cereus NCIM 2155 at 500 ug/disk after 24 hrs by disk diffusion method; settings: NCIM 2155, 24 h, read-out: DIZ; how it was run: as §1
Bacillus cereus [4] = experiment: Antimicrobial activity against Bacillus cereus NCIM 2155 at 1000 ug/disk after 24 hrs by disk diffusion method; settings: NCIM 2155, 24 h, read-out: DIZ; how it was run: as §1
Aliivibrio fischeri [5] = experiment: Antimicrobial activity against Vibrio fischeri NCIM 2154 at 500 ug/disk after 24 hrs by disk diffusion method
How it was run: (§2)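 Disc diffusion. 100 µl of bacterial suspension at 10⁸ CFU/ml was spread on Mueller–Hinton agar. Discs loaded with test compound dissolved in DMSO were placed on the lawn, with a DMSO-only disc as negative control. Plates were incubated at 37 °C for 24 h, and the inhibition zone diameter was measured.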

Aliivibrio fischeri [6] = experiment: Antimicrobial activity against Vibrio fischeri NCIM 2154 at 1000 ug/disk after 24 hrs by disk diffusion method; settings: NCIM 2154, 24 h, read-out: DIZ; how it was run: as §2
[7] = test system: Rhodococcus corynebacterioides; experiment: Antimicrobial activity against Corynebacterium rubrum NCIM 2252 at 500 ug/disk after 24 hrs by disk diffusion method; settings: Rhodococcoides corynebacterioides; how it was run: as §1
[8] = test system: Rhodococcus corynebacterioides; experiment: Antimicrobial activity against Corynebacterium rubrum NCIM 2252 at 1000 ug/disk after 24 hrs by disk diffusion method; settings: Rhodococcoides corynebacterioides; how it was run: as §1
Staphylococcus = experiment: Antimicrobial activity against Staphylococcus albus NCIM 2178 at 1000 ug/disk after 24 hrs by disk diffusion method; how it was run: as §2
Proteus vulgaris [9] = experiment: Antimicrobial activity against Proteus vulgaris NCIM 2027 at 500 ug/disk after 24 hrs by disk diffusion method; how it was run: as §1
Proteus vulgaris [10] = experiment: Antimicrobial activity against Proteus vulgaris NCIM 2027 at 1000 ug/disk after 24 hrs by disk diffusion method; how it was run: as §1
Aspergillus flavus [11] = experiment: Antimicrobial activity against Aspergillus flavus NCIM 902 at 1000 ug/disk after 72 hrs by disk diffusion method; settings: NCIM 902, 72 h, read-out: DIZ
How it was run: (§3)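 Disc diffusion on Sabouraud's dextrose agar. 100 µl of fungal suspension at 10⁶ CFU/ml is spread on the plate. Discs carry test compounds at two loadings in DMSO; DMSO alone is the negative control. Clotrimazole disc is the positive reference. Plates are incubated at 27 °C for 72 h, and the zone of inhibition diameter is measured.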

Rhodotorula mucilaginosa [12] = experiment: Antimicrobial activity against Rhodotorula rubra NCIM 3174 at 500 ug/disk after 72 hrs by disk diffusion method; settings: NCIM 3174, 72 h, read-out: DIZ
How it was run: (§4)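 Fungal disc diffusion. 100 µl of suspension at 10⁶ CFU/ml was spread on Sabouraud's dextrose agar. Discs carrying test compound in DMSO were applied, with a DMSO-only disc as negative control. Plates were incubated at 27 °C for 72 h, and the zone of inhibition diameter was measured.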

Rhodotorula mucilaginosa [13] = experiment: Antimicrobial activity against Rhodotorula rubra NCIM 3174 at 1000 ug/disk after 72 hrs by disk diffusion method; settings: NCIM 3174, 72 h, read-out: DIZ; how it was run: as §4
Aspergillus fumigatus [14] = experiment: Antimicrobial activity against Aspergillus fumigatus NCIM 902 at 500 ug/disk after 72 hrs by disk diffusion method; how it was run: as §3
Aspergillus fumigatus [15] = experiment: Antimicrobial activity against Aspergillus fumigatus NCIM 902 at 1000 ug/disk after 72 hrs by disk diffusion method; how it was run: as §3
Aspergillus parasiticus [16] = experiment: Antimicrobial activity against Aspergillus parasiticus NCIM 904 at 1000 ug/disk after 72 hrs by disk diffusion method; settings: NCIM 904, 72 h, read-out: DIZ; how it was run: as §3
Penicillium chrysogenum [17] = experiment: Antimicrobial activity against Penicillium chrysogenum NCIM 707 at 500 ug/disk after 72 hrs by disk diffusion method; how it was run: as §3
Penicillium chrysogenum [18] = experiment: Antimicrobial activity against Penicillium chrysogenum NCIM 707 at 1000 ug/disk after 72 hrs by disk diffusion method; how it was run: as §3
Lipomyces lipofer [19] = experiment: Antimicrobial activity against Lipomyces lipofer NCIM 3252 at 500 ug/disk after 72 hrs by disk diffusion method; how it was run: as §3
Lipomyces lipofer [20] = experiment: Antimicrobial activity against Lipomyces lipofer NCIM 3252 at 1000 ug/disk after 72 hrs by disk diffusion method; how it was run: as §3
Klebsiella aerogenes = experiment: Antimicrobial activity against Klebsiella aerogenes NCIM 2239 at 1000 ug/disk after 24 hrs by disk diffusion method; settings: NCIM 2239, 24 h, read-out: DIZ; how it was run: as §1
Pseudomonas aeruginosa = experiment: Antimicrobial activity against Pseudomonas aeruginosa NCIM 2200 at 1000 ug/disk after 24 hrs by disk diffusion method; how it was run: as §1
Aspergillus flavus [21] = experiment: Antimicrobial activity against Aspergillus flavus NCIM 902 after 72 hrs by serial dilution method; settings: NCIM 535, 72 h, in the assay text read “NCIM 535” for “NCIM 902”
How it was run: (§5)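 MIC by broth dilution in Sabouraud's dextrose broth, only for fungi sensitive in disc diffusion. Two-fold serial dilutions of compounds are made in 1 ml broth per tube, range 3.9 to 1000. Inoculated tubes are incubated at 27 °C for 72 h.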

Rhodotorula mucilaginosa [22] = experiment: Antimicrobial activity against Rhodotorula rubra NCIM 3174 after 72 hrs by serial dilution method; settings: NCIM 3174, 72 h
How it was run: (§6)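 MIC by broth dilution in Sabouraud's dextrose broth, run only on fungi found sensitive in the disc assay. Twofold serial dilutions were made in 1 ml broth per tube, covering 3.9 to 1000. Inoculated tubes were incubated at 27 °C for 72 h.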

Aspergillus parasiticus [23] = experiment: Antimicrobial activity against Aspergillus parasiticus NCIM 904 after 72 hrs by serial dilution method; settings: NCIM 904, 72 h; how it was run: as §5
Trichoderma viride [24] = experiment: Antimicrobial activity against Trichoderma viride NCIM 1195 after 72 hrs by serial dilution method; settings: NCIM 1195, 72 h; how it was run: as §6
Trichoderma viride [25] = experiment: Antimicrobial activity against Trichoderma viride NCIM 1195 at 500 ug/disk after 72 hrs by disk diffusion method; settings: NCIM 1195, 72 h, read-out: DIZ; how it was run: as §4
Trichoderma viride [26] = experiment: Antimicrobial activity against Trichoderma viride NCIM 1195 at 1000 ug/disk after 72 hrs by disk diffusion method; settings: NCIM 1195, 72 h, read-out: DIZ; how it was run: as §4
Escherichia coli [27] = experiment: Antimicrobial activity against Escherichia coli NCIM 2065 after 24 hrs by serial dilution method; settings: NCIM 2065, 24 h
How it was run: (§7)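 Broth dilution MIC in nutrient broth, run only for organisms found sensitive in disc diffusion. Compounds are two-fold serially diluted in 1 ml sterile broth per tube, spanning 3.9 to 1000. Inoculated tubes are incubated at 37 °C for 24 h.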

Bacillus subtilis [28] = experiment: Antimicrobial activity against Bacillus subtilis NCIM 2063 after 24 hrs by serial dilution method; settings: NCIM 2063, 24 h; how it was run: as §7
Aliivibrio fischeri [29] = experiment: Antimicrobial activity against Vibrio fischeri NCIM 2154 after 24 hrs by serial dilution method; settings: NCIM 2154, 24 h

`CC1(C)CC(=O)C2=C(C1)Nc1c(ccc3ccccc13)C2c1ccccc1O` (configuration not stated) showed a zone of inhibition at 1000 µg/disc (Escherichia coli [1]) of 8 mm, a zone of inhibition at 1000 µg/disc (Bacillus subtilis [2]) of 9 mm and a zone of inhibition at 500 µg/disc (Bacillus cereus [3]) of 7 mm. For the same molecule, the zone of inhibition at 1000 µg/disc (Bacillus cereus [4]) was 10 mm, the “diameter of the inhibition zone (DIZ)” value (Aliivibrio fischeri [5]) was “inactive” and the zone of inhibition at 1000 µg/disc (Aliivibrio fischeri [6]) was 8 mm. The “diameter of the inhibition zone (DIZ)” value [7] was “inactive”, the “diameter of the inhibition zone (DIZ)” value [8] was “inactive” and the “diameter of the inhibition zone (DIZ)” value (Staphylococcus) was “inactive”. The “diameter of the inhibition zone (DIZ)” value (Proteus vulgaris [9]) was “inactive”, the “diameter of the inhibition zone (DIZ)” value (Proteus vulgaris [10]) was “inactive” and the zone of inhibition at 1000 µg/disc (Aspergillus flavus [11]) was 10 mm. For the same molecule, the zone of inhibition at 500 µg/disc (Rhodotorula mucilaginosa [12]) was 10 mm, the zone of inhibition at 1000 µg/disc (Rhodotorula mucilaginosa [13]) was 14 mm and the “diameter of the inhibition zone (DIZ)” value (Aspergillus fumigatus [14]) was “inactive”. The “diameter of the inhibition zone (DIZ)” value (Aspergillus fumigatus [15]) was “inactive”, the zone of inhibition at 1000 µg/disc (Aspergillus parasiticus [16]) was 16 mm and the “diameter of the inhibition zone (DIZ)” value (Penicillium chrysogenum [17]) was “inactive”. The “diameter of the inhibition zone (DIZ)” value (Penicillium chrysogenum [18]) was “inactive”, the “diameter of the inhibition zone (DIZ)” value (Lipomyces lipofer [19]) was “inactive” and the “diameter of the inhibition zone (DIZ)” value (Lipomyces lipofer [20]) was “inactive”. The zone of inhibition at 1000 µg/disc (Klebsiella aerogenes) was 10 mm, the “diameter of the inhibition zone (DIZ)” value (Pseudomonas aeruginosa) was “inactive” and the MIC (Aspergillus flavus [21]) was 62.5 µg/mL (≈ 169 µM). For the same molecule, the MIC (Rhodotorula mucilaginosa [22]) was 7.8 µg/mL (≈ 21.1 µM), the MIC (Aspergillus parasiticus [23]) was 3.9 µg/mL (≈ 10.6 µM) and the MIC (Trichoderma viride [24]) was 31.2 µg/mL (≈ 84.4 µM). The zone of inhibition at 500 µg/disc (Trichoderma viride [25]) was 10 mm, the zone of inhibition at 1000 µg/disc (Trichoderma viride [26]) was 12 mm and the MIC (Escherichia coli [27]) was 125 µg/mL (≈ 338 µM). It also gave an MIC (Bacillus subtilis [28]) of 62.5 µg/mL (≈ 169 µM) and an MIC (Aliivibrio fischeri [29]) of 125 µg/mL (≈ 338 µM).
